# According to paper PMC10674630 (Diabetes, Metabolic Syndrome and Obesity, 2023):
# “Also recorded” adds a separate entry of the source. Where two headings read alike, the source gives them in different places. *1 amine or outer side, *2 acyl side, *3 side chain or, on linkers, in order; H or OH if unused. Where a SMILES comes first, the peptide text is derived from it. Bridges are numbered along the chain shown (N, C = ends). [ ]: non-standard residue; d: D form. X1 = CC(C)CCCCCCCCC[C@H](CC(=O)[*:1])O[*:2]
# Tests used:
# SA 095 = test: Microbroth dilution MIC, SA 095; format: cell-based, S. aureus; settings: SA 095 (non-MDR), triplicate
# In short: (§1)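 Surfactin was dissolved in sterile distilled water and tested by broth microdilution in MH broth. Strains were a reference strain and MALDI-TOF-identified clinical isolates from diabetic foot ulcers. MIC was the lowest concentration without visible growth. For MBC, 10 µL from clear wells was plated on MH agar for 24 h at 37 °C, and MBC was the lowest concentration giving no colonies. Tests were run in triplicate.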
# SA 452 [1] = test: Microbroth dilution MIC, SA 452; format: cell-based, S. aureus; settings: SA 452 (MRSA), triplicate
# In short: as §1
# ATCC 25923 [2] = test: Microbroth dilution MIC, ATCC 25923; format: cell-based, S. aureus; settings: triplicate
# In short: as §1
# ATCC 25923 [3] = test: Transmission electron microscopy; format: cell-based, S. aureus; settings: 5×MIC, 1 h, control 0.05% DMSO
# Gram-negative bacteria = test: Efficacy against Gram-negative bacteria; format: cell-based; settings: data not shown
# SA 452 [4] = test: Bacterial growth curves, SA 452; format: cell-based, S. aureus; settings: for Growth inhibition: 24-h exposure, 0, 1/2×MIC, MIC, 2×MIC
# In short: (§2)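 Cultures of ATCC 25923 and a clinical MRSA strain were diluted to 1×10^6 CFU/mL in MH broth with surfactin at 0, 1/2×MIC, MIC or 2×MIC, with an MH broth-only negative control. Tubes were shaken at 200 rpm and 35 °C for 24 h. OD600 was read at 0, 4, 8, 12 and 24 h. Runs were done in triplicate.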
# fnbA = settings: S. aureus; cited from earlier work
# SA 366 = test: Microbroth dilution MIC, SA 366; format: cell-based, S. aureus; settings: SA 366 (MDR), triplicate
# In short: as §1
# [5] = test system: ATCC 25923 biofilm formation; test: Biofilm inhibition assay; format: cell-based, S. aureus
# In short: (§3)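 Overnight cultures were diluted in TSB containing serial surfactin dilutions (1/64×MIC to 2×MIC) to 1×10^6 CFU/mL and grown in triplicate wells for 24 h at 37 °C. Wells were washed three times with PBS and stained with 0.5% crystal violet for 20 min. After air-drying, stain was solubilised in 95% ethanol for 20 min at room temperature and OD570 was read.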
# [6] = test system: standard and clinical strains of Staphylococcus aureus; test: MIC and MBC by microbroth dilution, all selected strains; format: cell-based
# In short: as §1
# human red blood cells = test: Human red blood cells hemolysis assay; format: cell-based; settings: 1 h, 37 °C
# In short: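 Whole blood from healthy human volunteers was spun at 1000×g for 5 min, and the RBCs were washed three times in PBS and resuspended in PBS. RBC suspension was mixed 1:1 with serial surfactin dilutions and incubated 1 h at 37 °C, then supernatant A570 was read. Hemolysis % was scaled between 0.1% DMSO (negative) and 0.1% Triton X-100 (positive).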
# ATCC 25923 [7] = test: Bacterial growth curves, ATCC 25923; format: cell-based, S. aureus
# In short: as §2
# penicillinase = test: Penicillinase inhibition assay; format: biochemical
# In short: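 Penicillin K (10,000 U/mL) added at 2:1 to mixture, 1 h at 37 °C. Then 0.01 mol/L iodine for 15 min, back-titrated with 0.01 mol/L Na2S2O3 to colourless, starch indicator near endpoint. Thiosulfate consumed is inversely related to enzyme activity.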
# SA 326 = test: Microbroth dilution MIC, SA 326; format: cell-based, S. aureus; settings: SA 326 (MRSA), triplicate
# In short: as §1
# sortaseA = settings: S. aureus; cited from earlier work
# icaD = settings: cited from earlier work
# icaA = settings: cited from earlier work
# [8] = test system: S. aureus biofilm formation; test: Biofilm inhibition assay; format: cell-based
# In short: as §3
# [9] = test system: S. aureus (ATCC 25923 and MRSA SA 452); test: Mutant prevention / resistance selection, both strains; format: cell-based; settings: S. aureus
# In short: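 Strains were grown 24 h in MH broth, centrifuged at 4000×g for 10 min and resuspended to 1×1010 CFU/mL. […] MPC was the lowest concentration preventing colonies. MPC/MIC ratio defined the mutant selection window.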
# SA 452 [10] = test system: SA 452
# S. aureus biofilm = settings: ref 28 (Liu et al), cited from earlier work
# ATCC 25923 [11] = test system: ATCC 25923
# SA 452 biofilm formation = test: Biofilm inhibition assay; format: cell-based, S. aureus
# In short: as §3
# fnbB = settings: S. aureus; cited from earlier work
# [12] = 1.5 mg/mL, ref 39 (Englerová et al)
smiles,measurement,setting,value
"CC(C)CCCCCCCCC[C@@H]1CC(=O)N[C@@H](CCC(=O)O)C(=O)N[C@@H](CC(C)C)C(=O)N[C@H](CC(C)C)C(=O)N[C@@H](C(C)C)C(=O)N[C@@H](CC(=O)O)C(=O)N[C@H](CC(C)C)C(=O)N[C@@H](CC(C)C)C(=O)O1 [Surfactin, surfactin] (EL[dL]VD[dL]L; linker N-C via X1 (inferred))",MIC,SA 095,512 µg/mL
same,MIC,SA 452 [1],512 µg/mL
same,MIC,ATCC 25923 [2],512 µg/mL
same,Cell structure by TEM,ATCC 25923 [3],"damaged structure, leading to cell lysis and death; also recorded: irregular and collapsed surfaces, content leakage, and cell death"
same,Efficacy against Gram-negative bacteria relative to Gram-positive,Gram-negative bacteria,less than that of Gram-positive bacteria
same,Growth inhibition,SA 452 [4]; OD600,inhibited the growth of ATCC 25923 and SA 452 in a dose-dependent manner
same,Growth inhibition,"SA 452 [4]; OD600, listed as surfactin",inhibited the growth of both ATCC 25923 and SA 452 in a dose-dependent manner
same,Growth inhibition at MIC and 2×MIC,SA 452 [4]; MIC and 2×MIC,almost completely inhibited
same,Growth reduction at half the MIC,"SA 452 [4]; from 4 h, 1/2×MIC",significantly reduced from 4 h
same,Expression of fnbA (in words),fnbA,inhibit the expression
same,MIC,SA 366,512 µg/mL
same,"Biofilm inhibition, dose dependence",[5]; 1/64×MIC to 2×MIC,dose-dependent inhibitory effect
same,Inhibition of biofilm formation,"[5]; 2×MIC, crystal violet, 24 h, 37°C",80%
same,Concentration from which biofilm inhibition starts,"[5]; crystal violet, OD570, 24 h, 37°C, TSB",1/16
same,Antibacterial activity (in words),"[6]; S. aureus from DFUs (non-MDR, MDR, MRSA) and ATCC 25923",antibacterial and bactericidal activity against S. aureus strains; also recorded: effectively inhibited the growth of S. aureus
same,Difference in MICs between strains with different resistance patterns,"[6]; non-MDR, MDR, MRSA, ATCC 25923",no significant difference in MICs
same,Hemolysis at 16×MIC,"human red blood cells; 16×MIC, human RBC",> 5%
same,Hemolysis below 16×MIC,"human red blood cells; all concentrations less than 16×MIC, human RBC",no hemolysis was observed
same,Concentration at which hemolytic activity (hemolysis > 5%) occurred,"human red blood cells; human RBC in PBS, A570, Triton X-100 positive control",16 ×MIC
same,Cytotoxicity to RBCs (in words),human red blood cells; human RBC,limited toxicity on human red blood cells; also recorded: extremely low cytotoxicity to RBCs; also recorded: very low cytotoxicity to erythrocytes
same,Growth inhibition,"ATCC 25923 [7]; 24-h exposure, 0, 1/2×MIC, MIC, 2×MIC, OD600",inhibited the growth of ATCC 25923 and SA 452 in a dose-dependent manner
same,Growth inhibition at MIC and 2×MIC,ATCC 25923 [7]; MIC and 2×MIC,almost completely inhibited
same,Growth reduction at half the MIC,"ATCC 25923 [7]; from 4 h, 1/2×MIC",significantly reduced from 4 h
same,Volume of Na2S2O3 consumed (penicillinase inhibition),"penicillinase; […], 10,000 U/mL penicillinase, 18 h, 35 °C, penicillinase-only control 0.5 mL",2.25 mL
same,Penicillinase inhibition (in words),penicillinase; iodometry,"directly inhibited penicillinase activity, but not as much as the clavulanate potassium; also recorded: significantly reduced penicillinase activity"
same,MIC,SA 326,1024 µg/mL
same,Expression of sortaseA (in words),sortaseA,inhibit the expression
same,Downregulation of icaD expression,icaD; [12],1.85 fold
same,Expression of icaD (in words),"icaD; 2×MIC, ref 28 (Liu et al)",significantly reduced the expression
same,Downregulation of icaA expression,icaA; [12],2.82 fold
same,Expression of icaA (in words),"icaA; 2×MIC, ref 28 (Liu et al)",significantly reduced the expression
same,Biofilm inhibition at 1/16×MIC (in words),[8]; 1/16×MIC,significantly inhibited
same,Biofilm inhibition (in words),[8]; S. aureus,significantly prevented the S. aureus biofilm formation; also recorded: dose-dependent inhibitory effect on S. aureus biofilm formation; also recorded: significantly reducing biofilm production
same,In vitro resistance development,[9],In vitro resistance was not readily produced
same,FICI,SA 452 [10]; surfactin with ampicillin,0.133
same,Fold Change,SA 452 [10]; surfactin with ampicillin,8
same,FICI,SA 452 [10]; surfactin with ciprofloxacin,2
same,FICI,SA 452 [10]; surfactin with erythromycin,2
same,FICI,SA 452 [10]; surfactin with gentamicin,0.25
same,Fold Change,SA 452 [10]; surfactin with gentamicin,8
same,FICI,SA 452 [10]; surfactin with oxacillin,0.156
same,Fold Change,SA 452 [10]; surfactin with oxacillin,8
same,FICI,SA 452 [10]; surfactin with tetracycline,0.133
same,Fold Change,SA 452 [10]; surfactin with tetracycline,8
same,Biofilm removal rate,"S. aureus biofilm; 0.2% surfactin, 4 h",80%
same,Reduction of biofilm production,"S. aureus biofilm; one-quarter MIC, S. aureus",60%
same,FICI,ATCC 25923 [11]; surfactin with ampicillin,0.5
same,Fold Change,ATCC 25923 [11]; surfactin with ciprofloxacin,2
same,Fold Change,ATCC 25923 [11]; surfactin with erythromycin,8
same,FICI,ATCC 25923 [11]; surfactin with oxacillin,0.25
same,Fold Change,ATCC 25923 [11]; surfactin with oxacillin,8
same,FICI,ATCC 25923 [11]; surfactin with tetracycline,0.188
same,Fold Change,ATCC 25923 [11]; surfactin with tetracycline,8
same,MRSA biofilm inhibition at 2×MIC (in words),"SA 452 biofilm formation; MRSA, 2×MIC",almost completely inhibited
same,"Biofilm inhibition, dose dependence","SA 452 biofilm formation; SA 452, 1/64×MIC to 2×MIC",dose-dependent inhibitory effect
same,Inhibition of biofilm formation,"SA 452 biofilm formation; SA 452, 2×MIC, crystal violet, 24 h, 37°C",more than 95%
same,Concentration from which biofilm inhibition starts,"SA 452 biofilm formation; SA 452, crystal violet, OD570, 24 h, 37°C, TSB",1/16
same,Expression of fnbB (in words),fnbB,inhibit the expression
